The values below come from the array DNA melting data of Ke et al. (doi:10.1101/2024.01.08.574731).

The nature of data set [1]: melting temperature; fluorescence melt of hairpins on a sequencing array, two-state fit, raised by 9.35 °C to match UV melts. The following applies: sodium 0.088 M. The method, boiled down: (§1)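 With Cy3 and quencher oligos annealed, library hairpins on a sequenced MiSeq flow cell were imaged for Cy3 fluorescence in 50 mM Na-HEPES pH 8.0, 25 mM NaCl, in 2.5 °C steps up to 60 °C. Melting temperature and folding enthalpy were derived from bootstrapped two-state fits of signals normalised to pre-quench Cy3 and to control constructs. Four replicates were combined by inverse variance, with fitted temperatures raised by 9.35 °C to match UV melts.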

A short description of data set [2]: folding enthalpy; higher = less favourable; fluorescence melt of hairpins on a sequencing array, two-state fit. The following applies: sodium 0.088 M. The method, boiled down:
as §1

With GGAGGCGGAAACGCTTCC (((.(((....))).))), in data set [1], the Tm was determined as 55.2 °C. Moreover, the folding enthalpy in data set [2] was -36.9 kcal/mol.
As to GGAGGGCGAAAGCCTCC (((.(((....)))))), the Tm in data set [1] was determined as 61.9 °C. Moreover, in data set [2], the folding enthalpy was -18.7 kcal/mol.
The like results for GGAGGGGGAAACCCCTCC (((((((....))))))) were, in that order, 69.3 °C and -32 kcal/mol.
As for GGAGGGGGAAACCCCTTC (.(((((....))))).), the Tm in data set [1] stood at 50.6 °C. Moreover, the folding enthalpy in data set [2] is -24.1 kcal/mol.
With GGAGGTGGAAACACCTTC (.(((((....))))).), in data set [1], the Tm amounted to 51.4 °C. In data set [2], the folding enthalpy is -29 kcal/mol.
The like results for GGAGGTGGAAACACTTCC (((.(((....))).))) were, in that order, 48.2 °C and -35.2 kcal/mol.
GGAGGTGGAAACATCTCC ((((.((....)).)))): the Tm in data set [1] worked out at 49.1 °C. Also, in data set [2], the folding enthalpy was -44.1 kcal/mol.
Consider GGAGGTGGAAACGCTTCC (((.(.(....).).))), for which, in data set [1], the Tm stood at 34.3 °C. The folding enthalpy in data set [2] was -23.3 kcal/mol.
In the case of GGAGTAACGAAAGTTTCC (((..(((....)))))), the Tm in data set [1] is 30.7 °C. Besides, the folding enthalpy in data set [2] is -16.6 kcal/mol.
Regarding GGAGTACGAAAGTAGTCC (((.(((....))).))), in data set [1], the Tm amounted to 55.2 °C. Besides, the folding enthalpy in data set [2] is -40.4 kcal/mol.
For the sequence GGAGTCCGAAAGGAATCC (((.(((....))).))), in data set [1], the Tm is 56.4 °C. Moreover, the folding enthalpy in data set [2] was -41.5 kcal/mol.
In the case of GGAGTCGAAAGACAATCC ((((((....)))..))), the Tm in data set [1] amounted to 32.5 °C. Besides, the folding enthalpy in data set [2] was -15.4 kcal/mol.
On to GGAGTCGAAAGACATTCC ((((((....)))..))), for which, in data set [1], the Tm was 27.9 °C. The folding enthalpy in data set [2] was -12.7 kcal/mol.
The like results for GGAGTCGAAAGACCCTCC ((((((....)))..))) were, in that order, 48 °C and -16.7 kcal/mol.
In the case of GGAGTCGAAAGACGTCC ((((((....))).))), the Tm in data set [1] was 46 °C. Moreover, the folding enthalpy in data set [2] is -14.7 kcal/mol.
As for GGAGTCGCGAAAGCGTCC (((..(((....)))))), the Tm in data set [1] was determined as 34.1 °C. For the same sequence, the folding enthalpy in data set [2] was -12.3 kcal/mol.
In the case of GGAGTCGGAAACAACTCC (((((.(....).))))), the Tm in data set [1] is 41.5 °C. In addition, the folding enthalpy in data set [2] is -32.6 kcal/mol.
Consider GGAGTCGGAAACGATTCC (((.(((....))).))), for which the Tm in data set [1] was found to be 50.3 °C. For the same sequence, the folding enthalpy in data set [2] is -30.1 kcal/mol.
With GGAGTCGGAAACGGCTCC ((((.((....)).)))), the Tm in data set [1] turned out to be 61 °C. Further, in data set [2], the folding enthalpy was -45.8 kcal/mol.
As for GGAGTCTCGAAAGAGTCC (((..(((....)))))), the Tm in data set [1] is 41.7 °C. The folding enthalpy in data set [2] is -20.1 kcal/mol.
Take GGAGTGGGAAACCACTTC (.(((((....))))).): the Tm in data set [1] was found to be 49.4 °C. Further, the folding enthalpy in data set [2] is -20.2 kcal/mol.
GGAGTGGGAAACTGCTCC ((((..(....)..)))): in data set [1], the Tm stood at 44.5 °C. Besides, the folding enthalpy in data set [2] was -31.5 kcal/mol.
GGAGTTCCGAAAGGATCC (((..(((....)))))): in data set [1], the Tm amounted to 31 °C. For the same sequence, in data set [2], the folding enthalpy is -12.8 kcal/mol.
Take GGAGTTCGAAAGAATTCC (((.(((....))).))): in data set [1], the Tm was found to be 48.6 °C. Moreover, in data set [2], the folding enthalpy is -39.8 kcal/mol.
Consider GGAGTTGCGAAAGCATCC (((..(((....)))))), for which the Tm in data set [1] stood at 32.5 °C. Also, the folding enthalpy in data set [2] was -12.7 kcal/mol.
On to GGAGTTGGAAACAATTCC (((.(((....))).))), for which the Tm in data set [1] stood at 43 °C. For the same sequence, the folding enthalpy in data set [2] is -29.6 kcal/mol.
Regarding GGAGTTGGAAACGATTCC (((.(.(....).).))), in data set [1], the Tm was 40.8 °C. Further, the folding enthalpy in data set [2] was -19.6 kcal/mol.
Take GGATAACGAAAGTTGTCC (((.(((....))).))): the Tm in data set [1] was 52.7 °C. Also, the folding enthalpy in data set [2] was -47.7 kcal/mol.
With GGATAAGGAAACTTATTC (.(((((....))))).), the Tm in data set [1] was 30.4 °C. The folding enthalpy in data set [2] was -21.2 kcal/mol.
As to GGATACGAAAGTAAGTCC ((((((....)))..))), the Tm in data set [1] turned out to be 22.2 °C. The folding enthalpy in data set [2] is -9.06 kcal/mol.
